ChEMBL document CHEMBL1156961, “Inhibition of Escherichia coli glycosyltransferase MurG and Mycobacterium tuberculosis Gal transferase by uridine-linked transition state mimics” (Bioorg Med Chem, 2010)
Active and inactive are the calls of the source. The rule behind the calls is not given here.

What was measured:
[1] = molecular target: T1, Galactofuranosyltransferase GlfT2 (Mycobacterium tuberculosis) (UniProt O53585); assay: Inhibition of Mycobacterium tuberculosis GlfT2 assessed as incorporation of [14C]Gal at 1 mM by scintillation counting
T1 sequence (whole entry): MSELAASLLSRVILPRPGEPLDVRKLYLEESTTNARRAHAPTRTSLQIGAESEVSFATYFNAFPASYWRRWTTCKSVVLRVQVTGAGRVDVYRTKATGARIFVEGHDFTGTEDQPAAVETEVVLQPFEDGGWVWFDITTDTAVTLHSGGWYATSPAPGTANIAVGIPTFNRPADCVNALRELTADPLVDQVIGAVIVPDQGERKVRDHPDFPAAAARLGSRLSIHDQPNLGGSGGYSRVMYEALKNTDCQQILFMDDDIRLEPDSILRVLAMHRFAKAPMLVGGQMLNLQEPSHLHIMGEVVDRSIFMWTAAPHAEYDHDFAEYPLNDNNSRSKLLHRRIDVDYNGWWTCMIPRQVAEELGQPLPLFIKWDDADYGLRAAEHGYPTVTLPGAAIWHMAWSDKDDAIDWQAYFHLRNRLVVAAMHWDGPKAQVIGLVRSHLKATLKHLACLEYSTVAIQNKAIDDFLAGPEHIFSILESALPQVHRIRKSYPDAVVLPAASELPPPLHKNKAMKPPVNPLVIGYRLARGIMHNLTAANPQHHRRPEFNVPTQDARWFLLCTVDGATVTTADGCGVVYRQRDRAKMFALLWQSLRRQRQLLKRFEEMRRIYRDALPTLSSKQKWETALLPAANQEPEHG

Escherichia coli [2] = assay: Inhibition of Escherichia coli recombinant C terminal His-tagged MurG expressed in Escherichia coli C43 assessed as inhibition of […] labelled lipid intermediate 2 formation at 1 mM over 15 mins by scintillation counting
Bacillus subtilis = assay: Antibacterial activity against Bacillus subtilis W23 at 100 ug/ml after 24 hrs; assay type: functional, organism-based
In short: (§1)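 LB broth culture grown overnight at 37 °C from a single colony, diluted to 2% in fresh LB and mixed 1:1 with sterile aqueous compound (200 μg/ml or 1 mg/ml solution) or water. Incubated at 37 °C, growth followed by OD595 at 3, 6 and 24 h.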

Pseudomonas putida = assay: Antibacterial activity against Pseudomonas putida ATCC 33015 at 100 ug/ml after 24 hrs; assay type: functional, organism-based; in short: as §1
Escherichia coli [3] = assay: Antibacterial activity against Escherichia coli BL21 at 100 ug/ml after 24 hrs; assay type: functional, organism-based; in short: as §1
[4] = Inhibition of Escherichia coli recombinant C terminal His-tagged MurG expressed in Escherichia coli C43 assessed as inhibition of [3H]UDPGlc labelled lipid intermediate 2 formation over 15 mins by scintillation counting

COC(=O)[C@@H]1[C@@H]2C(=O)N(CC(=O)NC[C@H]3O[C@@H](n4ccc(=O)[nH]c4=O)[C@H](O)[C@@H]3O)C(=O)[C@@H]2N[C@@H]1c1ccccc1OC
inhibition [1]: 0%
inhibition (Escherichia coli [2]): 0%

COC(=O)[C@@H]1[C@@H]2C(=O)N(CC(=O)NC[C@H]3O[C@@H](n4ccc(=O)[nH]c4=O)[C@H](O)[C@@H]3O)C(=O)[C@@H]2N[C@@H]1c1ccccc1
inhibition [1]: 80%
inhibition (Escherichia coli [2]): 0%

COc1ccccc1[C@H]1N[C@@](C)(C(=O)NCC(=O)NC[C@H]2O[C@@H](n3ccc(=O)[nH]c3=O)[C@H](O)[C@@H]2O)[C@H]2C(=O)N(c3ccccc3)C(=O)[C@@H]12 (mixture of isomers)
Activity (Bacillus subtilis): inactive
inhibition [1]: 0%
Activity (Pseudomonas putida): inactive
Activity (Escherichia coli [3]): inactive

COC(=O)[C@@H]1[C@@H]2C(=O)N(CC(=O)NC[C@H]3O[C@@H](n4ccc(=O)[nH]c4=O)[C@H](O)[C@@H]3O)C(=O)[C@@H]2N[C@@H]1c1cccc(OC)c1OC
inhibition (Escherichia coli [2]): 0%

COc1ccccc1[C@H]1N[C@@](C)(COC(=O)CCC(=O)OC[C@H]2O[C@@H](n3ccc(=O)[nH]c3=O)[C@H](O)[C@@H]2O)[C@H]2C(=O)N(c3ccccc3)C(=O)[C@@H]12 (mixture of isomers)
inhibition [1]: 0%

COC(=O)[C@H]1[C@@H](c2ccccc2OC)N[C@@](C)(C(=O)NCC(=O)NC[C@H]2O[C@@H](n3ccc(=O)[nH]c3=O)[C@H](O)[C@@H]2O)[C@@H]1C(=O)OC (mixture of isomers)
inhibition [1]: 0%
IC50 [4]: > 5 mM

COc1ccccc1[C@H]1N[C@@](C)(COC(=O)CC(=O)OC[C@H]2O[C@@H](n3ccc(=O)[nH]c3=O)[C@H](O)[C@@H]2O)[C@H]2C(=O)N(c3ccccc3)C(=O)[C@@H]12
inhibition [1]: 0%

COC(=O)[C@@H]1[C@H]2C(=O)N(CC(=O)NC[C@H]3O[C@@H](n4ccc(=O)[nH]c4=O)[C@H](O)[C@@H]3O)C(=O)[C@@H]2N[C@@H]1c1ccccc1OC
inhibition [1]: 0%
inhibition (Escherichia coli [2]): 22%

C[C@@]1(C(=O)NCC(=O)NC[C@H]2O[C@@H](n3ccc(=O)[nH]c3=O)[C@H](O)[C@@H]2O)N[C@H]([C@H](O)CO)[C@@H]2C(=O)N(c3ccccc3)C(=O)[C@@H]21
inhibition [1]: 0%

COC(=O)[C@H]1[C@@H](c2ccccc2OC)N[C@@](C)(C(=O)N2CCC[C@H]2C(=O)NC[C@H]2O[C@@H](n3ccc(=O)[nH]c3=O)[C@H](O)[C@@H]2O)[C@H]1C(=O)OC
inhibition [1]: 0%

COc1ccccc1[C@H]1N[C@@](C)(C(=O)N2CCC[C@H]2C(=O)NC[C@H]2O[C@@H](n3ccc(=O)[nH]c3=O)[C@H](O)[C@@H]2O)[C@H]2C(=O)NC(=O)[C@@H]12
IC50 [4]: > 5 mM

COC(=O)[C@@H]1[C@@H]2C(=O)N(CC(=O)NC[C@H]3O[C@@H](n4ccc(=O)[nH]c4=O)[C@H](O)[C@@H]3O)C(=O)[C@@H]2N[C@@H]1c1ccc(OC)c(OC)c1
inhibition [1]: 0%
IC50 [4]: 4 mM

COC(=O)[C@H]1[C@@H](c2ccccc2OC)N[C@@](C)(C(=O)N2CCC[C@H]2C(=O)NC[C@H]2O[C@@H](n3ccc(=O)[nH]c3=O)[C@H](O)[C@@H]2O)[C@@H]1C(=O)OC (mixture of isomers)
inhibition [1]: 0%

COc1cccc([C@H]2N[C@@](C)(C(=O)NCC(=O)NC[C@H]3O[C@@H](n4ccc(=O)[nH]c4=O)[C@H](O)[C@@H]3O)[C@H]3C(=O)N(c4ccccc4)C(=O)[C@@H]23)c1OC
inhibition [1]: 0%
